ChEMBL document CHEMBL1687778, “Genetic determinants involved in the susceptibility of Pseudomonas aeruginosa to beta-lactam antibiotics” (2010)
In brackets after ≈: the same amount, converted by molar mass.

Legend:
[1] = tested on: Pseudomonas aeruginosa PA14; assay: Activity of Beta-lactamase in Pseudomonas aeruginosa PA14 PA4020 harboring mpl mutant gene assessed as nitrocefin hydrolysis per mg of protein by spectrophotometry
Procedure, shortened: (§1)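 Cells grown to OD600 1.0, pelleted and resuspended in 0.1 M KH2PO4-Na2HPO4 pH 7.0. Crude extract made by two freeze-thaw cycles plus sonication on ice. β-Lactamase read as absorbance change at 485 nm with 50 µM nitrocefin in the same pH 7.0 phosphate buffer. Extract protein measured by BCA against a bovine serum albumin standard.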

Pseudomonas aeruginosa [2] = assay: Antimicrobial activity against Pseudomonas aeruginosa PA14 PA1195 harboring mutation in putative dimethylarginine dimethylaminohydrolase by Etest method; format: functional
Procedure, shortened: (§2)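 Overnight LB cultures (37°C) diluted in sterile 0.85% NaCl to about 1 × 10^7 CFU/ml. 100 µl spread on Mueller-Hinton agar, one Etest strip per plate, 18 h at 37°C. Ceftazidime, imipenem and meropenem tested. Wild-type PA14 plate included in each set. Each mutant verified in triplicate.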

Pseudomonas aeruginosa [3] = assay: Antimicrobial activity against wild type Pseudomonas aeruginosa PA14 by Etest method; format: functional
Procedure, shortened: (§3)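 Etest MIC. Overnight LB cultures at 37°C were diluted in sterile 0.85% NaCl to about 1 × 10^7 CFU/ml. 100 µl was spread on Mueller-Hinton agar, one strip was placed per plate, and plates were incubated at 37°C for 18 h. Equal cell numbers were seeded per plate, and results were verified in triplicate. PA14 wild type was included in each set as a susceptibility control.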

Pseudomonas aeruginosa [4] = assay: Antimicrobial activity against Pseudomonas aeruginosa PA14 PA3247 harboring mutation in putative aspartyl aminopeptidase by Etest method; format: functional; procedure, shortened: as §2
Pseudomonas aeruginosa [5] = assay: Antimicrobial activity against Pseudomonas aeruginosa PA14 PA5003 harboring mutation in conserved hypothetical protein by Etest method; format: functional; procedure, shortened: as §3
Pseudomonas aeruginosa [6] = assay: Antimicrobial activity against Pseudomonas aeruginosa PA14 PA3262 harboring fklB mutant gene by Etest method; format: functional; procedure, shortened: as §3
Pseudomonas aeruginosa [7] = assay: Antimicrobial activity against Pseudomonas aeruginosa PA14 PA4459 harboring mutation in Conserved hypothetical protein by Etest method; format: functional; procedure, shortened: as §3
Pseudomonas aeruginosa [8] = assay: Antimicrobial activity against Pseudomonas aeruginosa PA14 PA2487 harboring mutation in hypothetical protein by Etest method; format: functional; procedure, shortened: as §2
Pseudomonas aeruginosa [9] = assay: Antimicrobial activity against Pseudomonas aeruginosa PA14 PA3520 harboring mutation in putative periplasmic metal-binding protein by Etest method; format: functional; procedure, shortened: as §3
Pseudomonas aeruginosa [10] = assay: Antimicrobial activity against Pseudomonas aeruginosa PA14 PA4088 harboring mutation in putative aminotransferase by Etest method; format: functional; procedure, shortened: as §3
Pseudomonas aeruginosa [11] = assay: Antimicrobial activity against Pseudomonas aeruginosa PA14 PA4550 harboring fimU mutant gene by Etest method; format: functional; procedure, shortened: as §3
Pseudomonas aeruginosa [12] = assay: Antimicrobial activity against Pseudomonas aeruginosa PA14 PA3145 harboring wbpL mutant gene by Etest method; format: functional; procedure, shortened: as §2
Pseudomonas aeruginosa [13] = assay: Antimicrobial activity against Pseudomonas aeruginosa PA14 PA0908 harboring mutation in hypothetical protein by Etest method; format: functional; procedure, shortened: as §2
[14] = tested on: Pseudomonas aeruginosa PA14; assay: Activity of Beta-lactamase in Pseudomonas aeruginosa PA14 PA4020 harboring complemented mpl mutant gene assessed as nitrocefin hydrolysis per mg of protein by spectrophotometry; procedure, shortened: as §1
Pseudomonas aeruginosa [15] = assay: Antimicrobial activity against Pseudomonas aeruginosa PA14 PA1348 harboring mutation in conserved hypothetical protein by Etest method; format: functional; procedure, shortened: as §2
Pseudomonas aeruginosa [16] = assay: Antimicrobial activity against Pseudomonas aeruginosa PA14 PA14_43090 harboring mutation in hypothetical protein by Etest method; format: functional; procedure, shortened: as §2
Pseudomonas aeruginosa [17] = assay: Antimicrobial activity against Pseudomonas aeruginosa PA14 PA0503 harboring mutation in Putative biotin synthesis protein BioC by Etest method; format: functional; procedure, shortened: as §2
Pseudomonas aeruginosa [18] = assay: Antimicrobial activity against Pseudomonas aeruginosa PA14 PA5005 harboring mutation in putative carbamoyltransferase by Etest method; format: functional; procedure, shortened: as §3
Pseudomonas aeruginosa [19] = assay: Antimicrobial activity against Pseudomonas aeruginosa PA14 PA3721 harboring nalC mutant gene by Etest method; format: functional; procedure, shortened: as §3
Pseudomonas aeruginosa [20] = assay: Antimicrobial activity against Pseudomonas aeruginosa PA14 PA4005 harboring mutation in conserved hypothetical protein by Etest method; format: functional; procedure, shortened: as §3
Pseudomonas aeruginosa [21] = assay: Antimicrobial activity against Pseudomonas aeruginosa PA14 PA3649 harboring mutation in putative membrane-associated zinc metalloprotease by Etest method; format: functional; procedure, shortened: as §3
Pseudomonas aeruginosa [22] = assay: Antimicrobial activity against Pseudomonas aeruginosa PA14 PA5443 harboring uvrD mutant gene by Etest method; format: functional; procedure, shortened: as §3
Pseudomonas aeruginosa [23] = assay: Antimicrobial activity against Pseudomonas aeruginosa PA14 PA2023 harboring galU mutant gene by Etest method; format: functional; procedure, shortened: as §2
[24] = tested on: Pseudomonas aeruginosa PA14; assay: Activity of wild type Pseudomonas aeruginosa PA14 Beta-lactamase assessed as nitrocefin hydrolysis per mg of protein by spectrophotometry; procedure, shortened: as §1
Pseudomonas aeruginosa [25] = assay: Antimicrobial activity against Pseudomonas aeruginosa PA14 PA3433 harboring mutation in putative transcriptional regulator, LysR family by Etest method; format: functional; procedure, shortened: as §3
Pseudomonas aeruginosa [26] = assay: Antimicrobial activity against Pseudomonas aeruginosa PA14 PA5001 harboring mutation in conserved hypothetical protein by Etest method; format: functional; procedure, shortened: as §3
Pseudomonas aeruginosa [27] = assay: Antimicrobial activity against Pseudomonas aeruginosa PA14 PA0764 harboring mucB mutant gene by Etest method; format: functional; procedure, shortened: as §2
Pseudomonas aeruginosa [28] = assay: Antimicrobial activity against Pseudomonas aeruginosa PA14 PA3704 harboring wspE mutant gene by Etest method; format: functional; procedure, shortened: as §3
[29] = tested on: Pseudomonas aeruginosa PA14; assay: Activity of Beta-lactamase in Pseudomonas aeruginosa PA14 PA4109 harboring ampR mutant gene assessed as nitrocefin hydrolysis per mg of protein by spectrophotometry; procedure, shortened: as §1
Pseudomonas aeruginosa [30] = assay: Antimicrobial activity against Pseudomonas aeruginosa PA14 PA4109 harboring ampR mutant gene by Etest method; format: functional; procedure, shortened: as §3
Pseudomonas aeruginosa [31] = assay: Antimicrobial activity against Pseudomonas aeruginosa PA14 PA4402 harboring argJ mutant gene by Etest method; format: functional; procedure, shortened: as §3
Pseudomonas aeruginosa [32] = assay: Antimicrobial activity against Pseudomonas aeruginosa PA14 PA1483 harboring cycH mutant gene by Etest method; format: functional; procedure, shortened: as §2
Pseudomonas aeruginosa [33] = assay: Antimicrobial activity against Pseudomonas aeruginosa PA14 PA4753 harboring mutation in putative RNA-binding protein by Etest method; format: functional; procedure, shortened: as §3
[34] = tested on: Pseudomonas aeruginosa PA14; assay: Activity of Beta-lactamase in Pseudomonas aeruginosa PA14 PA4522 harboring ampD mutant gene assessed as nitrocefin hydrolysis per mg of protein by spectrophotometry; procedure, shortened: as §1
Pseudomonas aeruginosa [35] = assay: Antimicrobial activity against Pseudomonas aeruginosa PA14 PA5192 harboring pckA mutant gene by Etest method; format: functional; procedure, shortened: as §3
Pseudomonas aeruginosa [36] = assay: Antimicrobial activity against Pseudomonas aeruginosa PA14 PA3259 harboring mutation in conserved hypothetical protein by Etest method; format: functional; procedure, shortened: as §3

Work on `CC(C)(O/N=C(\C(=O)N[C@@H]1C(=O)N2C(C(=O)[O-])=C(C[n+]3ccccc3)CS[C@H]12)c1csc(N)n1)C(=O)O` [CEFTAZIDIME] yielded an Activity [1] of 96 nmol/min, an MIC (Pseudomonas aeruginosa [2]) of 0.5 µg/mL (≈ 0.915 µM) and an MIC (Pseudomonas aeruginosa [3]) of 0.75 µg/mL (≈ 1.37 µM). The MIC (Pseudomonas aeruginosa [4]) was 2 µg/mL (≈ 3.66 µM), the MIC (Pseudomonas aeruginosa [5]) was 3 µg/mL (≈ 5.49 µM) and the MIC (Pseudomonas aeruginosa [6]) was 0.75 µg/mL (≈ 1.37 µM). The MIC (Pseudomonas aeruginosa [7]) was 1.5 µg/mL (≈ 2.74 µM), the MIC (Pseudomonas aeruginosa [8]) was 2 µg/mL (≈ 3.66 µM) and the MIC (Pseudomonas aeruginosa [9]) was 1.5 µg/mL (≈ 2.74 µM). For the same compound, the MIC (Pseudomonas aeruginosa [10]) was 0.25 µg/mL (≈ 0.457 µM), the MIC (Pseudomonas aeruginosa [11]) was 2 µg/mL (≈ 3.66 µM) and the MIC (Pseudomonas aeruginosa [12]) was 2 µg/mL (≈ 3.66 µM). It also gave an MIC (Pseudomonas aeruginosa [13]) of 2 µg/mL (≈ 3.66 µM), an Activity [14] of 7.3 nmol/min and an MIC (Pseudomonas aeruginosa [15]) of 1.5 µg/mL (≈ 2.74 µM). The MIC (Pseudomonas aeruginosa [16]) was 2 µg/mL (≈ 3.66 µM), the MIC (Pseudomonas aeruginosa [17]) was 0.5 µg/mL (≈ 0.915 µM) and the MIC (Pseudomonas aeruginosa [18]) was 3 µg/mL (≈ 5.49 µM). For the same compound, the MIC (Pseudomonas aeruginosa [19]) was 1.5 µg/mL (≈ 2.74 µM), the MIC (Pseudomonas aeruginosa [20]) was 0.75 µg/mL (≈ 1.37 µM) and the MIC (Pseudomonas aeruginosa [21]) was 0.5 µg/mL (≈ 0.915 µM). The MIC (Pseudomonas aeruginosa [22]) was 1.5 µg/mL (≈ 2.74 µM), the MIC (Pseudomonas aeruginosa [23]) was 3 µg/mL (≈ 5.49 µM) and the Activity [24] was 4.9 nmol/min. The MIC (Pseudomonas aeruginosa [25]) was 0.5 µg/mL (≈ 0.915 µM), the MIC (Pseudomonas aeruginosa [26]) was 3 µg/mL (≈ 5.49 µM) and the MIC (Pseudomonas aeruginosa [27]) was 0.75 µg/mL (≈ 1.37 µM). The MIC (Pseudomonas aeruginosa [28]) was 2 µg/mL (≈ 3.66 µM), the Activity [29] was 257 nmol/min and the MIC (Pseudomonas aeruginosa [30]) was 4 µg/mL (≈ 7.32 µM). The MIC (Pseudomonas aeruginosa [31]) was 3 µg/mL (≈ 5.49 µM), the MIC (Pseudomonas aeruginosa [32]) was 0.5 µg/mL (≈ 0.915 µM) and the MIC (Pseudomonas aeruginosa [33]) was 0.25 µg/mL (≈ 0.457 µM). The Activity [34] was 31 nmol/min, the MIC (Pseudomonas aeruginosa [35]) was 0.5 µg/mL (≈ 0.915 µM) and the MIC (Pseudomonas aeruginosa [36]) was 1.5 µg/mL (≈ 2.74 µM).
